Results taken from ChEMBL document CHEMBL1833877, “Antinociceptive properties of bergenin” (J Nat Prod, 2011).
The source made the active and inactive calls.

What was measured:
Mus musculus [1] = test: Antinociceptive activity against formalin-induced pain in mouse assessed as paw licking during early phase (0 to 10 mins) at 50 mg/kg, ip administered 40 mins before formalin challenge; assay type: functional, organism-based; set-up: dose 50 mg/kg
In short: (§1)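 Mice were acclimated 30 min in an observation chamber, then given 20 μL of 2.5% formalin sc into the dorsal hind paw. Dosing was ip (2% DMSO/saline vehicle) 40 min beforehand. Time spent licking the injected paw was scored over 0–10 min and 10–60 min. n = 6/group, means ± SEM, ANOVA with Tukey.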

Mus musculus [2] = test: Inhibition of TNF-alpha production in Freund's complete adjuvant-induced mouse at 50 mg/kg, ip administered 40 mins before CFA challenge measured after 2 hrs by ELISA; assay type: functional, organism-based; set-up: dose 50 mg/kg
In short: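 CFA was given intraplantar, with ip dosing (2% DMSO/saline vehicle) 40 min earlier. At 2 h, paw skin was taken under terminal halothane anesthesia. Tissue was extracted (100 mg/mL PBS with 0.4 M NaCl, 0.05% Tween 20 and protease inhibitors) and centrifuged at 3000g for 10 min. Supernatant was assayed by mouse ELISA, in pg/mL. n = 6/group.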

Mus musculus [3] = test: Toxicity in mouse assessed as reduction in corporal mass at 100 mg/kg, ip for seven consecutive days relative to control; assay type: organism-based; set-up: dose 100 mg/kg, route intraperitoneal; conditions: in vivo
In short: (§2)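 Mice were weighed and dosed ip once daily for 7 consecutive days, vehicle controls alongside, and monitored for toxic signs and general appearance. At the end, retro-orbital blood was taken under light anesthesia for leukocyte counts. Serum, from blood centrifuged at 2500 rpm for 15 min without anticoagulant, was used for ALT and AST.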

Mus musculus [4] = test: Toxicity in mouse assessed as renal function measuring serum urea level at 100 mg/kg, ip for seven consecutive days relative to control; assay type: organism-based; set-up: dose 100 mg/kg, route intraperitoneal; conditions: in vivo
In short: (§3)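 Once-daily ip dosing for seven consecutive days in male mice (22–28 g), with vehicle (2% DMSO in saline) as control. At the end of treatment, blood taken from the retro-orbital plexus under light anesthesia. Serum obtained without anticoagulant by centrifugation at 2500 rpm for 15 min, then assayed biochemically for urea and creatinine. Means ± SEM, 6–9 animals per group.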

Mus musculus [5] = test: Antinociceptive activity in ip dosed mouse assessed as inhibition of acetic acid-induced abdominal constrictions administered 40 mins before acetic acid challenge measured for 30 mins; assay type: functional, organism-based; conditions: Abdomen
In short: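 Dosing was ip in 2% DMSO/saline 40 min before ip acetic acid (0.8% v/v, 10 mL/kg). Writhes (abdominal contraction with hind-limb stretching) were counted over 0–30 min. n = 6 mice/group, means ± SEM, ANOVA with Tukey.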

Mus musculus [6] = test: Toxicity in mouse assessed as leukogram at 100 mg/kg, ip for seven consecutive days relative to control; assay type: organism-based; set-up: dose 100 mg/kg, route intraperitoneal; conditions: in vivo; in short: as §2
Mus musculus [7] = test: Antinociceptive activity against Freund's complete adjuvant-induced paw inflammation in mouse assessed as reduction in mechanical hyperalgesia at 100 mg/kg, ip administered 40 mins before CFA challenge measured after 2 to 6 hrs; assay type: functional, organism-based; set-up: dose 100 mg/kg
In short: (§4)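 Mice, lightly halothane-anesthetized, got 20 μL complete Freund's adjuvant (1 mg/mL heat-killed M. tuberculosis in paraffin oil/mannide monooleate) sc into the right hind plantar surface. Treatment was ip in 2% DMSO/saline 40 min before CFA. Mechanical threshold was read with von Frey filaments by the up-down method at 2, 4 and 6 h. n = 6 mice/group, means ± SEM, two-way ANOVA with Bonferroni.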

Mus musculus [8] = test: Toxicity in mouse assessed as liver function measuring serum AST level at 100 mg/kg, ip for seven consecutive days relative to control; assay type: organism-based; set-up: dose 100 mg/kg, route intraperitoneal; conditions: in vivo; in short: as §2
Mus musculus [9] = test: Toxicity in mouse assessed as necrosis in gastric mucosa at 50 mg/kg, ip for seven consecutive days relative to control; assay type: organism-based; set-up: dose 50 mg/kg, route intraperitoneal; conditions: in vivo
In short: (§5)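 After 7 daily ip doses, stomachs were cryosectioned at 3 μm and stained with H&E. Sections were scored blind 0–4 for inflammatory infiltrate, edema, epithelial loss and necrosis. Ten fields (40×) were read per section, means ± SEM.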

Mus musculus [10] = test: Antinociceptive activity against formalin-induced pain in mouse assessed as paw licking during early phase (0 to 10 mins) at 100 mg/kg, ip administered 40 mins before formalin challenge; assay type: functional, organism-based; set-up: dose 100 mg/kg; in short: as §1
Mus musculus [11] = test: Toxicity in mouse assessed as gastric ulcer at 100 mg/kg, ip for seven consecutive days relative to control; assay type: organism-based, Stomach; set-up: dose 100 mg/kg, route intraperitoneal; conditions: in vivo; in short: as §5
Mus musculus [12] = test: Toxicity in mouse assessed as leukogram at 50 mg/kg, ip for seven consecutive days relative to control; assay type: organism-based; set-up: dose 50 mg/kg, route intraperitoneal; conditions: in vivo; in short: as §2
Mus musculus [13] = test: Antinociceptive activity against Freund's complete adjuvant-induced paw inflammation in IL10-deficient C57BL/6 mouse assessed as reduction in mechanical hyperalgesia at 100 mg/kg, ip administered 40 mins before CFA challenge measured 2 to 6 hrs; assay type: functional, organism-based; set-up: dose 100 mg/kg; in short: as §4
Mus musculus [14] = test: Toxicity in mouse assessed as renal function measuring serum creatinine level at 50 mg/kg, ip for seven consecutive days relative to control; assay type: organism-based; set-up: dose 50 mg/kg, route intraperitoneal; conditions: in vivo; in short: as §3
Mus musculus [15] = test: Toxicity in mouse assessed as gastric inflammation at 50 mg/kg, ip for seven consecutive days relative to control; assay type: organism-based, Stomach; set-up: dose 50 mg/kg, route intraperitoneal; conditions: in vivo; in short: as §5
Mus musculus [16] = test: Inhibition of IL10 production in Freund's complete adjuvant-induced C57BL/6 mouse paw at 100 mg/kg, ip administered 40 mins before CFA challenge measured after 3 hrs by ELISA; assay type: functional, organism-based; set-up: dose 100 mg/kg
In short: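 C57BL/6 wild-type mice received an ip dose 40 min before intraplantar CFA. Paw tissue IL-10 was read by ELISA 3 h after CFA, on protein extracts in PBS/0.4 M NaCl/Tween 20 with protease inhibitors. A saline group got 20 μL intraplantar saline instead. n = 6/group, means ± SEM, two-way ANOVA with Bonferroni.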

Mus musculus [17] = test: Neurotoxicity in mouse assessed as effect on motor coordination by measuring reduced latency at 100 mg/kg, ip after 40 mins by rotarod test; assay type: toxicity, organism-based; set-up: dose 100 mg/kg, route intraperitoneal; conditions: in vivo
In short: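 Mice were pre-selected 24 h earlier for staying on the bar for two 120 s periods. Rotarod was a 3 cm bar at 5 rpm. Mice were tested 40 min after ip dosing, with diazepam 10 mg/kg ip as reference. Time on the rod was recorded up to 120 s. n = 6/group.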

Mus musculus [18] = test: Toxicity in mouse assessed as renal function measuring serum creatinine level at 100 mg/kg, ip for seven consecutive days relative to control; assay type: organism-based; set-up: dose 100 mg/kg, route intraperitoneal; conditions: in vivo; in short: as §3
Mus musculus [19] = test: Antinociceptive activity against formalin-induced pain in mouse assessed as paw licking during late phase (10 to 60 mins) at 100 mg/kg, ip administered 40 mins before formalin challenge; assay type: functional, organism-based; set-up: dose 100 mg/kg; in short: as §1
Mus musculus [20] = test: Effect on baseline nociceptive threshold in Freund's complete adjuvant-induced mouse at 50 to 100 mg/kg, ip administered 40 mins before CFA challenge measured 2 to 6 hrs; assay type: functional, organism-based
Mus musculus [21] = test: Toxicity in mouse assessed as liver function measuring serum ALT level at 50 mg/kg, ip for seven consecutive days relative to control; assay type: organism-based; set-up: dose 50 mg/kg, route intraperitoneal; conditions: in vivo; in short: as §2
Mus musculus [22] = test: Neurotoxicity in mouse assessed as effect on motor coordination at 100 mg/kg, ip after 40 mins by Rotarod test; conditions: in vivo
Mus musculus [23] = test: Antinociceptive activity against Freund's complete adjuvant-induced paw inflammation in mouse assessed as reduction in paw edema at 50 mg/kg, ip administered 40 mins before CFA challenge measured after 2 hrs; assay type: functional, organism-based; set-up: dose 50 mg/kg
In short: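 CFA (20 μL, 1 mg/mL heat-killed M. tuberculosis) was injected sc into the right hind plantar surface. Treatment was ip in 2% DMSO/saline 40 min before. Paw volume was read by plethysmometer before and after CFA, and edema taken as the volume difference (mm3/paw). n = 6 mice/group, means ± SEM, two-way ANOVA with Bonferroni.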

COc1c(O)cc2c(c1O)[C@@H]1O[C@H](CO)[C@@H](O)[C@H](O)[C@H]1OC2=O [BERGENIN]
active: Activity (Mus musculus [1]) | inhibition (Mus musculus [2]) | Activity (Mus musculus [5]) Dose-dependent effect | Activity (Mus musculus [7]) | Activity (Mus musculus [10]) | Activity (Mus musculus [13]) | Activity (Mus musculus [19]) | Activity (Mus musculus [23])
Non-toxic: Activity (Mus musculus [3]) | Activity (Mus musculus [4]) | Activity (Mus musculus [6]) | Activity (Mus musculus [8]) | Activity (Mus musculus [9]) | Activity (Mus musculus [11]) | Activity (Mus musculus [12]) | Activity (Mus musculus [14]) | Activity (Mus musculus [15]) | Activity (Mus musculus [17]) | Activity (Mus musculus [18]) | Activity (Mus musculus [21]) | Activity (Mus musculus [22])
inactive: inhibition (Mus musculus [16]) | Activity (Mus musculus [20])
